For orientation: Kd means the equilibrium constant for the complex coming apart.

For 2 compounds, Kd results are on record in article PMC11516114 (Protein Science : A Publication of the Protein Society, 2024).

SMILES strings stand for the structures. Read-outs that look alike come from different tables or passages of the source.

For assay [1], the target named is T1, wild-type HIF-2α PAS-B (Homo sapiens, UniProt Q99814). The conditions noted are these: previously measured, ref Key et al. [2009]; cited from earlier work.
T1 sequence (Q99814 240-350): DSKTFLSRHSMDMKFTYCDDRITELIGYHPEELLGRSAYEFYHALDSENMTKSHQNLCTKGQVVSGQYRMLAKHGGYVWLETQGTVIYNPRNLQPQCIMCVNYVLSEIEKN
In assay [2] the target is T1, wild-type HIF-2α PAS-B. The assay can be described thus: Isothermal titration calorimetry. The class given is binding. Put shortly: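 Human HIF-2α PAS-B (residues 240–350), expressed with a cleavable His6-Gβ1 tag, purified by Ni2+ affinity, TEV cleavage, a second Ni2+ pass and size exclusion. ITC run at 25°C with protein (250–300 μM) titrated into 20 μM test compound: 25 injections, 250 s spacing, 350 rpm. Protein-into-buffer heats were subtracted.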

In the case of `O=[N+]([O-])c1cc(C(F)(F)F)ccc1NCc1ccsc1` [THS-017, 2‐nitro‐N‐[(thiophen‐3‐yl)methyl]‐4‐(trifluoromethyl)aniline], the Kd on wild-type HIF-2α PAS-B [1] is 590 ± 50 nM; at wild-type HIF-2α PAS-B [2] it was 600 ± 60 nM.

With `O=[N+]([O-])c1cc(C(F)(F)F)ccc1NCc1ccco1` [THS-020, N‐[(furan‐2‐yl)methyl]‐2‐nitro‐4‐(trifluoromethyl)aniline], the Kd on wild-type HIF-2α PAS-B [1] is 1500 ± 700 nM; on wild-type HIF-2α PAS-B [2], 1350 ± 110 nM.
